Assay results as given in ChEMBL document CHEMBL3120069, “Chemical genetics-based discovery of indole derivatives as HCV NS5B polymerase inhibitors” (Eur J Med Chem, 2014).

Legend:
[1] = Selectivity index, ratio of CC50 for human Huh7.5 cells to EC50 for Hepatitis C virus JFH-1 J6 genotype 2a infected in human Huh7.5 cells; format: toxicity, cell-based, Huh-7; details: read-out: Ratio CC50/EC50
[2] = tested on: Hepatitis C virus; assay: Antiviral activity against Hepatitis C virus JFH-1 J6 genotype 2a infected in human Huh7.5 cells assessed as viral RNA replication at 10 uM after 72 hrs by luciferase reporter gene assay relative to control; details: subtype 2a JFH1 J6, Huh-7, 72 h
[3] = Cytotoxicity against human Huh7.5 cells assessed as cell viability after 72 hrs by MTT assay; format: cell-based, Huh-7
[4] = Cytotoxicity against human Huh7.5 cells assessed as cell viability at 10 uM after 72 hrs by MTT assay relative to control; format: cell-based, Huh-7; details: read-out: Activity
Summary of the method: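 Rluc-J6/JFH1 RNA-transfected Huh7.5 cells screened at a single 10 µM for 72 h alongside DMSO, with clemizole as positive control. Renilla luciferase gave replication level and parallel MTT gave viability, each as percent of DMSO; ratio of viability to replication reported.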

[5] = tested on: Hepatitis C virus; assay: Antiviral activity against Hepatitis C virus JFH-1 J6 genotype 2a infected in human Huh7.5 cells assessed as inhibition of viral RNA replication after 72 hrs by luciferase reporter gene assay; format: functional, organism-based, Hepacivirus hominis; details: subtype 2a JFH1 J6, Huh-7, 72 h
[6] = Ratio of cytotoxicity against human Huh7.5 cells assessed as cell viability to antiviral activity against Hepatitis C virus JFH-1 J6 genotype 2a infected in human Huh7.5 cells assessed as inhibition of viral RNA replication; format: toxicity, cell-based, Huh-7

Row | SMILES | selectivity ratio [1] | Activity at 10 µM [2] [%] | CC50 at 72 h [3] [µM] | viability at 72 h, 10 µM [4] [%] | EC50 [5] [µM] | selectivity ratio [6]
1 | CCN(CC)C(=O)/C=C/c1c[nH]c2ccccc12 | 1.6 | 72 | 98.7 | 93.8 | 62.7 | 1.3
2 | CC(C)NC(=O)/C=C/c1c[nH]c2ccccc12 | > 1.1 | 69 | > 100 | 106 | 93.8 | 1.5
3 | C/C(=C\c1c[nH]c2ccc(C#N)cc12)C(=O)Nc1ccc(C)cc1 | – | – | > 100 | – | > 100 | –
4 | COc1ccc2[nH]cc(/C=C(\C)C(=O)Nc3ccc(C(C)(C)C)cc3)c2c1 | 5.5 | – | 16.4 | – | 3 | –
5 | CCOC(=O)/C(C)=C/c1c[nH]c2ccccc12 | 1.1 | – | 25.3 | – | 22.2 | –
6 | CC(C)(C)c1ccc(NC(=O)CCc2c[nH]c3ccccc23)cc1 | 2.3 | – | 13.6 | – | 6.1 | –
7 | COc1ccc(CNC(=O)/C=C/c2c[nH]c3ccccc23)cc1OC | 6.9 | 35.1 | 89.5 | 92.2 | 12.9 | 2.6
8 | C/C(=C\c1c[nH]c2ccccc12)C(N)=O | – | – | > 10 | – | > 10 | –
9 | C/C(=C\c1c[nH]c2cc(C(C)C)ccc12)C(=O)Nc1ccc(C(C)(C)C)cc1 | 17 | – | 24.8 | – | 1.5 | –
10 | C/C(=C\c1c[nH]c2ccc([N+](=O)[O-])cc12)C(=O)Nc1ccc(C(C)(C)C)cc1 | 3.7 | – | 23.1 | – | 6.2 | –
11 | C/C(=C\c1c[nH]c2ccccc12)C(=O)NCCN(C)C | > 1.6 | – | > 100 | – | 64.2 | –
12 | CNC(=O)/C(C)=C/c1c[nH]c2ccccc12 | – | – | > 10 | – | > 10 | –
13 | COc1ccc2c(/C=C(\C)C(=O)Nc3ccc(C(C)(C)C)cc3)c[nH]c2c1 | 3.5 | – | 30.7 | – | 8.8 | –
14 | C/C(=C\c1c[nH]c2ccccc12)C(=O)Nc1ccc(C(C)(C)C)cc1 | 7.9 | – | 17.3 | – | 2.2 | –
15 | C/C(=C\c1c[nH]c2ccccc12)C(=O)O | – | – | > 100 | – | > 10 | –
16 | C/C(=C\c1c[nH]c2cc(Br)ccc12)C(=O)Nc1ccc(C(C)(C)C)cc1 | 5.3 | – | 68.8 | – | 13 | –
17 | C/C(=C\c1c[nH]c2ccc(C#N)cc12)C(=O)Nc1ccc(C(C)C)cc1 | 3.6 | – | 137 | – | 37.7 | –
18 | COc1cccc2[nH]cc(/C=C(\C)C(=O)Nc3ccc(C(C)(C)C)cc3)c12 | 1.9 | – | 34.1 | – | 17.6 | –
19 | C/C(=C\c1c[nH]c2ccccc12)C(=O)NCc1ccco1 | 3.5 | – | 39.1 | – | 11.3 | –
20 | C/C(=C\c1c[nH]c2ccccc12)C(=O)Nc1ccc(C(F)(F)F)cc1 | 2.2 | – | 94.9 | – | 43.6 | –
21 | C/C(=C\c1c[nH]c2ccc(C)cc12)C(=O)Nc1ccc(C(C)(C)C)cc1 | 4.2 | – | 28.1 | – | 6.7 | –
22 | C/C(=C\c1c[nH]c2ccccc12)C(=O)NCCCn1ccnc1 | > 3 | – | > 100 | – | 33.7 | –
23 | C/C(=C\c1c[nH]c2cc(C)ccc12)C(=O)Nc1ccc(C(C)(C)C)cc1 | 5.7 | – | 25.6 | – | 4.5 | –
24 | Clc1ccc(Cn2c(CN3CCCC3)nc3ccccc32)cc1 [CLEMIZOLE] | 4.9 | 23.4 | 39.4 | 102 | 8 | 4.3
25 | O=C(/C=C/c1c[nH]c2ccccc12)N1CCN(Cc2ccc(C(F)(F)F)cc2)CC1 | 1.8 | 32.4 | 27.9 | 81.7 | 15.6 | 2.5
26 | CC(C)(C)c1ccc(NC(=O)/C=C/c2c[nH]c3ccccc23)cc1 | 5.2 | 2.1 | 10.1 | 60.1 | 1.9 | 28.6
